According to ChEMBL document CHEMBL2046344, “Natural products as a gold mine for selective matrix metalloproteinases inhibitors” (Bioorg Med Chem, 2012):
The source made the active and inactive calls. The rule behind the calls is not given here.

Columns and labels:
[1] = target: T1, 72 kDa type IV collagenase (Homo sapiens, UniProt P08253); test: Inhibition of human recombinant MMP2 catalytic domain at 10 uM incubated for 20 mins by fluorimetric assay
Procedure, shortened: (§1)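 Diluted recombinant MMP enzyme pre-incubated 20 min at room temperature with varied inhibitor concentrations in 50 mM Tris–HCl, 150 mM NaCl, 5 mM CaCl2, 0.05% Brij-35, pH 7.5; total assay volume 100 µl.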
Target sequence in this assay (P08253 110-660 limits assumed): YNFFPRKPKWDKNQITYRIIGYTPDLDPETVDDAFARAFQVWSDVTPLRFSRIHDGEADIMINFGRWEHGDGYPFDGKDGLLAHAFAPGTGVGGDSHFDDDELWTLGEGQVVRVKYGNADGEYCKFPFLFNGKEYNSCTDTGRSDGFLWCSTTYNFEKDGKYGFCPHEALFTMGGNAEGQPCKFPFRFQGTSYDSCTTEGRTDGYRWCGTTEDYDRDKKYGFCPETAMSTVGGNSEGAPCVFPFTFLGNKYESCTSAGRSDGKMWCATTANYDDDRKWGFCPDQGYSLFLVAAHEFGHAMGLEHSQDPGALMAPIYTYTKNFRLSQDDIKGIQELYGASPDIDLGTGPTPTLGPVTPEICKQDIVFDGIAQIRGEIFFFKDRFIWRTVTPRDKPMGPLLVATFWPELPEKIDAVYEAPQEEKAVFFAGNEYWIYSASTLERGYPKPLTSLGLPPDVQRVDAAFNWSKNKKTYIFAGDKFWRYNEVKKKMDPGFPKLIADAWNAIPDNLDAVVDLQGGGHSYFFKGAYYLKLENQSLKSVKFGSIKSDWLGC

[2] = target: T1, 72 kDa type IV collagenase; test: Inhibition of human recombinant MMP2 catalytic domain incubated for 20 mins by fluorimetric assay; procedure, shortened: as §1
Target sequence in this assay (P08253 whole entry, the tested form may be a part): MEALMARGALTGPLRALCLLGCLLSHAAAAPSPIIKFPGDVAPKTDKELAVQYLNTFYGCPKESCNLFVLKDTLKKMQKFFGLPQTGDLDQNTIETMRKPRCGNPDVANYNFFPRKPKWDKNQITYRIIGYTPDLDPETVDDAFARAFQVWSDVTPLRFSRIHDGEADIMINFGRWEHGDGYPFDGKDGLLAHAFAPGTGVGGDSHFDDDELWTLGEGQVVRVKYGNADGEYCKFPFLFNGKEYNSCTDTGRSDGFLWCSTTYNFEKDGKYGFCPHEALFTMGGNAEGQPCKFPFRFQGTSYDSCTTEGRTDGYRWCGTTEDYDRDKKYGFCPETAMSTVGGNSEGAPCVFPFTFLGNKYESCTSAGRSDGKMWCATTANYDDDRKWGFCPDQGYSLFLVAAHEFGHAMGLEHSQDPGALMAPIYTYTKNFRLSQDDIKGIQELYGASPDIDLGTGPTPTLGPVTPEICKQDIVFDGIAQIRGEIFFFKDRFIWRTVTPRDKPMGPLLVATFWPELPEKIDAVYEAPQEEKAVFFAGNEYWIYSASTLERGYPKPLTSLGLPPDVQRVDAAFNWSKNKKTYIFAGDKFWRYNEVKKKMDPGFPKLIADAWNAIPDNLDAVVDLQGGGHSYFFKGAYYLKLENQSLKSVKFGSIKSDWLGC

Stromelysin-1 [3] = target: T2, Stromelysin-1 (Homo sapiens, UniProt P08254); test: Inhibition of human recombinant MMP3 catalytic domain incubated for 20 mins by fluorimetric assay; procedure, shortened: as §1
T2 sequence (P08254 whole entry, the tested form may be a part): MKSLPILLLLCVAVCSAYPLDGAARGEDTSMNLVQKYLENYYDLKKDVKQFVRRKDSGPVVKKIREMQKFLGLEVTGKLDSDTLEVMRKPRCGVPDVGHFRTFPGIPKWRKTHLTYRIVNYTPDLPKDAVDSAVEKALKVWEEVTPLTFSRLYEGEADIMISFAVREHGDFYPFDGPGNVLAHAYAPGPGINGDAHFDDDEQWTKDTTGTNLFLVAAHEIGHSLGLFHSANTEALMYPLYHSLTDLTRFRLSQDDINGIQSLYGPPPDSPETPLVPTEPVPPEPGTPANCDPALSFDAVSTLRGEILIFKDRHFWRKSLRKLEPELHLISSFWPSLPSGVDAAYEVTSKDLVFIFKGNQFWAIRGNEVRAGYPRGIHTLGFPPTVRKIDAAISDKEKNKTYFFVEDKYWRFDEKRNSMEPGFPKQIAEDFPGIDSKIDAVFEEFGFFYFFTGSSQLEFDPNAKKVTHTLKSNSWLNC

[4] = target: T3, Macrophage metalloelastase (Homo sapiens, UniProt P39900); test: Inhibition of human recombinant MMP12 catalytic domain at 10 uM incubated for 20 mins by fluorimetric assay; procedure, shortened: as §1
T3 sequence (P39900 whole entry, the tested form may be a part): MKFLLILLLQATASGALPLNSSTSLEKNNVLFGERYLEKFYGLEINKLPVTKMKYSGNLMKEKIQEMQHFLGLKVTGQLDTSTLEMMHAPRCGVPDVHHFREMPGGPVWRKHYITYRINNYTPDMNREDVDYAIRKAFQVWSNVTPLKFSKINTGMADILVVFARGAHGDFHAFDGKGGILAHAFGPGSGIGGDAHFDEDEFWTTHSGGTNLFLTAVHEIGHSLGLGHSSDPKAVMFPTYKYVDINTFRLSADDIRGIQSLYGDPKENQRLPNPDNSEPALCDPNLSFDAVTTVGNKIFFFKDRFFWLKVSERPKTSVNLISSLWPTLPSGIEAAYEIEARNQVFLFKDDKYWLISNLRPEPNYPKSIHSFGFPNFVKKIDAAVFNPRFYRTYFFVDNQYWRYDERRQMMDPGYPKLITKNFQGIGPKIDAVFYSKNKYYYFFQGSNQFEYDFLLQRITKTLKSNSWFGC

[5] = target: T3, Macrophage metalloelastase; test: Inhibition of human recombinant MMP12 catalytic domain incubated for 20 mins by fluorimetric assay; procedure, shortened: as §1
[6] = target: T4, Matrix metalloproteinase-9 (Homo sapiens, UniProt P14780); test: Inhibition of human recombinant MMP9 catalytic domain at 10 uM incubated for 20 mins by fluorimetric assay; procedure, shortened: as §1
T4 sequence (P14780 whole entry, the tested form may be a part): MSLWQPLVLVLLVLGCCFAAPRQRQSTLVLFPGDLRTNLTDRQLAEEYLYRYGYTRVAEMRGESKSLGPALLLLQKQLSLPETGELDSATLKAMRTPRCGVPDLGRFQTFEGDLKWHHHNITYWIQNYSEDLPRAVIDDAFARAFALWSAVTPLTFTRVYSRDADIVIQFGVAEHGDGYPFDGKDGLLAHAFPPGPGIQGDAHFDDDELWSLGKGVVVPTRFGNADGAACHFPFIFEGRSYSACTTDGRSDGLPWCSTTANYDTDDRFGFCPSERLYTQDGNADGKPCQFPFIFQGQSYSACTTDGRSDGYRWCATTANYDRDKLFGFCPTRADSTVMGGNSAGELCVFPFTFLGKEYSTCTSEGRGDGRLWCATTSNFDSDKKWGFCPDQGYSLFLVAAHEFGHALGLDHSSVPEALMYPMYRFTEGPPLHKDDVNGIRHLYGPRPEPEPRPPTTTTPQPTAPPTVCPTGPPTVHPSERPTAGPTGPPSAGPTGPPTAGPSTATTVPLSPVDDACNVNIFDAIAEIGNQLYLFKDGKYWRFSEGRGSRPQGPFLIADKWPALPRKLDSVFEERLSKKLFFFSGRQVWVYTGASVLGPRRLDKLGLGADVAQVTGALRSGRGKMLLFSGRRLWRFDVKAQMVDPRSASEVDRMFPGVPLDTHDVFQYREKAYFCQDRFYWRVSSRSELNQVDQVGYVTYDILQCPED

[7] = target: T4, Matrix metalloproteinase-9; test: Inhibition of human recombinant MMP9 catalytic domain incubated for 20 mins by fluorimetric assay; procedure, shortened: as §1
Collagenase 3 [8] = target: T5, Collagenase 3 (Homo sapiens, UniProt P45452); test: Inhibition of human recombinant MMP13 catalytic domain incubated for 20 mins by fluorimetric assay; procedure, shortened: as §1
Collagenase 3 [9] = target: T5, Collagenase 3; test: Inhibition of human recombinant MMP13 catalytic domain at 10 uM incubated for 20 mins by fluorimetric assay; procedure, shortened: as §1
Stromelysin-1 [10] = target: T2, Stromelysin-1; test: Inhibition of human recombinant MMP3 catalytic domain at 10 uM incubated for 20 mins by fluorimetric assay; procedure, shortened: as §1
[11] = target: T6, Interstitial collagenase (Homo sapiens) (UniProt P03956); test: Inhibition of human recombinant MMP1 catalytic domain at 10 uM incubated for 20 mins by fluorimetric assay; procedure, shortened: as §1
T6 sequence (whole entry): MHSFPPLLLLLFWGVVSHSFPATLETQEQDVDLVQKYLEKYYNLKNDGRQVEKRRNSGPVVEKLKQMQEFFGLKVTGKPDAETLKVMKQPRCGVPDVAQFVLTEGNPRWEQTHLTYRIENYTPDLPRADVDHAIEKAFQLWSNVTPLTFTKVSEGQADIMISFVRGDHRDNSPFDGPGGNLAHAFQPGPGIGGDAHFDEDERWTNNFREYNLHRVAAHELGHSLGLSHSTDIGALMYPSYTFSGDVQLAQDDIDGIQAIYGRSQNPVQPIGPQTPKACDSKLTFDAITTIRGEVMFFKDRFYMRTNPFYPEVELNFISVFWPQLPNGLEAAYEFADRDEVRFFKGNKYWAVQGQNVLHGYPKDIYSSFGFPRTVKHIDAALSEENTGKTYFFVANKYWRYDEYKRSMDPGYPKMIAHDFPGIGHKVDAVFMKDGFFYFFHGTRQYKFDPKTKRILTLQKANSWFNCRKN

Interstitial collagenase = target: T7, Interstitial collagenase (Homo sapiens, UniProt P03956); test: Inhibition of human recombinant MMP1 catalytic domain incubated for 20 mins by fluorimetric assay; procedure, shortened: as §1
T7 sequence (P03956 whole entry): T6 sequence (whole entry)

MDA-MB-231 [12] = test: Inhibition of pro-MMP9 protein expression in human MDA-MB-231 cells at 50 uM incubated for 24 hrs by Western blot; format: functional, cell-based
Procedure, shortened: (§2)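 MDA-MB-231 cells co-incubated with 20 ng/ml TPA and test compound at 50 µM for 24 h, then lysed. Lysates centrifuged 10000g, 10 min, 4 °C, run on 10% SDS–PAGE, transferred to PVDF, blocked overnight at 4 °C in TBST with 5% skim milk. Probed with anti-MMP-2 and anti-MMP-9 antibodies; GAPDH as loading control.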

MDA-MB-231 [13] = test: Effect on cell proliferation of human MDA-MB-231 cells at 50 uM incubated for 24 hrs; format: functional, cell-based
MDA-MB-231 [14] = test: Inhibition of MMP2 protein expression in human MDA-MB-231 cells at 50 uM incubated for 24 hrs by Western blot; format: functional, cell-based; procedure, shortened: as §2
MDA-MB-231 [15] = test: Inhibition of cell migration of human MDA-MB-231 cells at 10 uM incubated for 48 hrs by wound healing assay; format: functional, cell-based
Procedure, shortened: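 MDA-MB-231 monolayer grown overnight to confluence and scratched with a pipette tip. Debris washed off with L15 medium, then cells kept in serum-free L15 with compound (1 and 10 µM) for 48 h. Migration into the wound photographed by phase-contrast microscopy at 0, 24 and 48 h.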

MDA-MB-231 [16] = test: Inhibition of active MMP9 protein expression in human MDA-MB-231 cells at 50 uM incubated for 24 hrs by Western blot; format: functional, cell-based; procedure, shortened: as §2

SMILES	inhibition [1] [%]	IC50 [2] [µM]	IC50 (Stromelysin-1 [3]) [µM]	inhibition [4] [%]	IC50 [5] [µM]	inhibition [6] [%]	IC50 [7] [µM]	IC50 (Collagenase 3 [8]) [µM]	inhibition (Collagenase 3 [9]) [%]	inhibition (Stromelysin-1 [10]) [%]	inhibition [11] [%]	IC50 (Interstitial collagenase) [µM]	inhibition (MDA-MB-231 [12])	inhibition (MDA-MB-231 [13])	inhibition (MDA-MB-231 [14])	inhibition (MDA-MB-231 [15])	inhibition (MDA-MB-231 [16])
C[C@]12CCC[C@@](C)(C(=O)O)[C@@H]1CCC1=CC(=O)CC[C@@H]12	> 30	33.3															
O=C1c2c(O)cc(O)cc2O[C@H](c2cc(O)c(O)c(O)c2)[C@@H]1O	> 30	11.9	20.3	> 30	1.74	> 30	28.8	9.33	> 30	> 30							
O=c1c(O)c(-c2ccc(O)c(O)c2)oc2cc(O)cc(O)c12 [QUERCETIN]	> 30	6.68	5.57	> 30	10.2	> 30	1.61	8.46	> 30	> 30							
COC(=O)[C@@H](Cc1ccc(O)c(O)c1)OC(=O)/C=C/c1ccc(O)c(O)c1 [METHYL ROSMARINATE]	> 30	3.58	28.3	> 30	2.75	> 30	0.61	29	> 30	> 30	> 30	14.7					
CNC(=O)C(CCc1ccccc1)NC(=O)C(CC(=O)NO)CC(C)C (configuration not stated)	> 30	0.0036		> 30	0.0082			0.0064	> 30		> 30	0.0041					
Oc1cc(O)cc(/C=C/c2ccc(O)cc2O)c1 [OXYRESVERATROL]	> 30	27.6															
COC(=O)C1(O)CC(OC(=O)/C=C/c2ccc(O)c(O)c2)C(O)C(OC(=O)/C=C/c2ccc(O)c(O)c2)C1 (configuration not stated) [MACRATHOIN F]	> 30	3.88	10.4	> 30	1.2	> 30	11.6	7.62	> 30	> 30	> 30	16.3					
O=c1cc(-c2ccc(O)c(O)c2)oc2cc(O)cc(O)c12 [LUTEOLIN]	> 30	3.61	16.2	> 30	0.98	> 30	5.62	10	> 30	> 30							
COc1ccc(S(=O)(=O)N2CC(C)(C)CN(S(=O)(=O)c3ccc(OC)cc3)C2C(=O)NO)cc1			0.0286			> 30	0.0018			> 30							
C[C@@H]1O[C@@H](O[C@@H]2[C@@H](O)[C@H](OCCc3ccc(O)c(O)c3)O[C@H](COC(=O)/C=C/c3ccc(O)c(O)c3)[C@H]2O)[C@H](O)[C@H](O)[C@H]1O [ISOACTEOSIDE]	> 30	8.96	91.4	> 30	8.22	> 30	14.3	11.1	> 30	> 30							
COC(=O)C1(O)CC(O)C(O)C(OC(=O)/C=C/c2ccc(O)c(O)c2)C1 (configuration not stated)	> 30	64.2	58.8							> 30							
O=C1CCC(O)(CCOC(=O)/C=C/c2ccc(O)c(O)c2)CC1						> 30	12.5										
CCCCOC(=O)[C@H]1c2c(/C=C/C(=O)O[C@H](Cc3ccc(O)c(O)c3)C(=O)O)ccc(O)c2O[C@@H]1c1ccc(O)c(O)c1	> 30	15.5	14.8	> 30	1.79	> 30	3.46	24.5	> 30	> 30	> 30	3.25					
O=c1c2cc(O)c(O)cc2oc2cc(O)cc(O)c12											> 30	11.4					
COc1cc(C(O)C(CO)Oc2ccc(/C=C\CO)cc2OC)ccc1O (configuration not stated)						> 30	9.91										
COc1cc(C[C@@H](CO)[C@H](CO)Cc2ccc(O)c(OC)c2)ccc1O [(+)-SECOISOLARICIRESINOL]											> 30	50.1					
CC(C)CC(=O)OC(C(=O)O)C(C)C (configuration not stated)	> 30	23.3	38.2			> 30	14.3	42.5	> 30	> 30	> 30	10.6					
O=C1c2c(O)cc(O)cc2O[C@]2(c3ccc(O)cc3)Oc3cc(O)c4c(c3[C@@]12O)O[C@H](c1ccc(O)cc1)CC4 [DAPHNODORIN F]	> 30	23.3	22.3			> 30	21.2	13.2	> 30	> 30							
O=C1c2c(O)cc(O)cc2O[C@H](c2ccc(O)c(O)c2)[C@H]1O	> 30			> 30		> 30			> 30	> 30							
COC(=O)[C@@H](Cc1ccc(O)c(O)c1)OC(=O)/C=C/c1ccc(O)c2c1[C@H](C(=O)OC)[C@@H](c1ccc(O)c(O)c1)O2 [DIMETHYL LITHOSPERMATE]	> 30	11.6	8.15	> 30	0.67	> 30	0.99	18.5	> 30	> 30	> 30	8.23	inactive	inactive	Active	Active	Active
O=C(c1c(O)cc(O)cc1O)C1c2c(cc(O)c3c2O[C@H](c2ccc(O)cc2)[C@@H](O)C3)OC1c1ccc(O)cc1 (some centres not stated) [DIHYDRODAPHNODORIN B]	> 30	14.1	25.6			> 30	10.2	43.5	> 30	> 30							
